Assay results of several laboratories.
Target: Serine/threonine-protein kinase WNK1 (WNK1, Homo sapiens, UniProt Q9H4A3)

Structure (SMILES)	read-out	technique	tested at	remaining binding [%]
NS(=O)(=O)c1cc(NC(=O)Cc2ccccc2)ccc1Oc1cccc(Cl)c1	cell-free assay	competition with immobilised ligand	1 µM	89
O=C(c1ccc(Nc2nccc(-c3cc4ccccc4s3)n2)cc1)N1CCC(N2CCCC2)CC1	binding	competition with immobilised ligand	1 µM	88
Nc1ncc2c(n1)-c1c([nH]c3ccc(C#CC4CC4)cc13)CCCC2	binding	competition with immobilised ligand	1 µM	97
Cc1nc(N2CC[C@@H](O)C2)ncc1-c1cc(C(F)(F)F)cc2[nH]ncc12	binding	competition with immobilised ligand	1 µM	71
CC1CCCN1c1nccc(-c2cnn3ncccc23)n1 (stereo not shown)	binding		1 µM	98
O=C(O)[C@H]1[C@H](Cn2nnc3ccccc3c2=O)CC[C@@H]1C(=O)c1ccc(OCCC2CCOCC2)cc1	cell-free assay	competition with immobilised ligand	1 µM	100
Cc1cnn2ncc(-c3ccnc(N(C)C)n3)c2c1	binding		1 µM	94
CS(=O)(=O)N1CCCC(NC(=O)[C@H](CCC2CCCCC2)NC(=O)c2ccc(CNC(=O)c3cnc4ccccn34)cc2)C1 (stereo partly shown)	cell-free assay	competition with immobilised ligand	0.1 µM	99
O=C(NCCCN1CCOCC1)c1ccc(Nc2ncc(Cl)c(-c3ccc(Cl)s3)n2)cc1	binding	competition with immobilised ligand	1 µM	89
CN(C)c1ncc(F)c(-c2cnn3ncccc23)n1	binding		1 µM	87
O=C(c1ccc(Nc2ncc(Cl)c(-c3ccc(Cl)s3)n2)cc1)N1CCC(N2CCCC2)CC1	binding	competition with immobilised ligand	1 µM	95
CCN1CCN(Cc2ccc(C(=O)Nc3ccc(C)c(Oc4ccc5c(c4)CC(=O)N5)c3)cc2C(F)(F)F)CC1	binding	competition with immobilised ligand	1 µM	100
C[C@H]1CCN(c2nccc(-c3cnn4ncccc34)n2)C1	binding		1 µM	91
O=C(Nc1c[nH]nc1C(=O)NC1CCNCC1)c1cc(F)cc(F)c1	binding	competition with immobilised ligand	1 µM	100
CC(C)CC(=O)N1CCc2nc(-c3ccc(Br)cc3)nc(N(C)Cc3ccccc3)c2C1	cell-free assay	competition with immobilised ligand	0.1 µM	100
COc1ccnn2ncc(-c3ccnc(N(C)C)n3)c12	binding		1 µM	100
NS(=O)(=O)c1cc(NC(=O)C2(c3ccccc3Cl)CC2)ccc1Oc1cccc(Cl)c1	cell-free assay	competition with immobilised ligand	1 µM	88
N[C@H]1CCN(c2nccc(-c3cnn4ncccc34)n2)C1	binding		1 µM	8.4
CNC(=O)[C@@H]1CC[C@@H](n2c(-c3ccc4cnccc4c3)nc3ccc(C(=O)NCc4cccc(C(N)=O)c4)cc32)C1	binding	competition with immobilised ligand	1 µM	100
